pIC50: −log10 of the molar value. Calls of active or inactive are those of the source. The calls are words filed in the database; no cut-off is given here.
Columns and labels:
[1] = Drug concentration in 5XFAD mouse brain at 75 ppm administered as rodent chow starting from 1.5 months and measured after 5 months; format: ADME, tissue-based; conditions: route po, time 3.5 months, read-out: Ct
Procedure, shortened: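 WT or 5xFAD mice were fed PLX3397 in AIN-76A chow at 600 ppm or 75 ppm from 1.5 to 5 months of age. Terminal brain and plasma drug concentrations were determined at study end.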

Mus musculus [2] = experiment: Antialzheimer activity in 5XFAD mouse assessed as amyloidbeta40 level in detergent soluble cortex fraction measured per microgram protein at 1200 ppm administered as rodent chow starting from 1.5 months and measured after 4 months by ELISA (reference value: 0 to 0.089 pg); format: functional; conditions: route po, time 2.5 months, 1825 h
Procedure, shortened: (§1)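 PLX5622 at 1200 ppm in chow given to 5xFAD mice from 1.5 months to 4 or 7 months of age; cortex and thalamus homogenized in TPER (detergent-soluble), pellets re-homogenized in 70% formic acid and spun 100,000 g, 1 h, 4 °C (insoluble); protein by Bradford/Lowry; Aβ species measured by Meso Scale electrochemiluminescence immunoassay, normalized to protein; n = 7–8 per group at 7 months.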

[3] = Effect on Zfp286 gene expression in wildtype mouse hippocampus assessed as percent change in Reads Per kilo base per Million mapped reads at 1200 ppm administered as rodent chow starting from 1.5 months and measured after 7 months by RNA-Seq analysis (reference value: 85.126 to 114.292 %); format: functional; conditions: route po, time 5.5 months, 4015 h
Mus musculus [4] = experiment: Antialzheimer activity in 5XFAD mouse assessed as number of S100bteta positive cells per FOV in […] cortex at 1200 ppm administered as rodent chow for 10 to 24 weeks by immunolabelling based confocal microscopic analysis (reference value: 320 to 427); format: functional; conditions: route po, time 10-24 weeks
[5] = molecular target: Tyrosine-protein kinase CSK (Homo sapiens, UniProt P41240); experiment: Inhibition of CSK (unknown origin)
Chain of Tyrosine-protein kinase CSK (P41240 whole entry): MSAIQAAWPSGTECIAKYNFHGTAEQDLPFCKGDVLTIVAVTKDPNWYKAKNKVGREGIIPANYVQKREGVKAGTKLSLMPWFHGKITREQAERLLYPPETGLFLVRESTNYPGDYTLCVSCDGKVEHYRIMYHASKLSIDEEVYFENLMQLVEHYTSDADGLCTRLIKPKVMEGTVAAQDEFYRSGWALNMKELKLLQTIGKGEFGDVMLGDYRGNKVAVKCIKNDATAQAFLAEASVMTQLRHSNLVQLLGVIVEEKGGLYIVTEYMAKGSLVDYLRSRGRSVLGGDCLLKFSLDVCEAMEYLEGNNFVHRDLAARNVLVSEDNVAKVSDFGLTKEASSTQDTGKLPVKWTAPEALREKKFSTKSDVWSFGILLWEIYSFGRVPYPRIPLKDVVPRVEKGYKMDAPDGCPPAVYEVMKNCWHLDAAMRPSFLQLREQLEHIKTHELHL

[6] = molecular target: Ribosomal protein S6 kinase alpha-2 (Homo sapiens, UniProt Q15349); experiment: Inhibition of RPS6KA2 (unknown origin)
Mus musculus [7] = experiment: Antialzheimer activity in 5XFAD mouse assessed as amyloidbeta40 level in detergent soluble thalamus fraction measured per microgram protein at 1200 ppm administered as rodent chow starting from 1.5 months and measured after 7 months by ELISA (reference value: 0 to 0.047 pg); format: functional; conditions: route po, time 5.5 months, 4015 h; procedure, shortened: as §1
[8] = AUC (0 to infinity) in dog at 1.00 mg/kg, iv administered as single dose; format: ADME, organism-based, Canis lupus familiaris; conditions: in vivo
Mus musculus [9] = experiment: Prevention of Tgfb1 gene upregulation in 5XFAD mouse hippocampus at 1200 ppm administered as rodent chow starting from 1.5 months and measured after 7 months by Nanostring analysis; format: functional, tissue-based; conditions: route po, time 5.5 months
[10] = Toxicity in wildtype mouse assessed as time in platform zone at 1200 ppm administered as rodent chow for 10 to 24 weeks by Morris water maze test (reference value: 0 to 2.7 sec); conditions: in vivo, po, time 10-24 weeks
Mus musculus [11] = experiment: Antialzheimer activity in 5XFAD mouse assessed as number of entries to center zone at 1200 ppm administered as rodent chow for 10 to 24 weeks by Open field test (reference value: 22 to 55); format: functional; conditions: route po, time 10-24 weeks
[12] = molecular target: Mitogen-activated protein kinase 13 (Homo sapiens, UniProt O15264); experiment: Inhibition of MAPK13 (unknown origin)
Chain of Mitogen-activated protein kinase 13 (O15264 whole entry): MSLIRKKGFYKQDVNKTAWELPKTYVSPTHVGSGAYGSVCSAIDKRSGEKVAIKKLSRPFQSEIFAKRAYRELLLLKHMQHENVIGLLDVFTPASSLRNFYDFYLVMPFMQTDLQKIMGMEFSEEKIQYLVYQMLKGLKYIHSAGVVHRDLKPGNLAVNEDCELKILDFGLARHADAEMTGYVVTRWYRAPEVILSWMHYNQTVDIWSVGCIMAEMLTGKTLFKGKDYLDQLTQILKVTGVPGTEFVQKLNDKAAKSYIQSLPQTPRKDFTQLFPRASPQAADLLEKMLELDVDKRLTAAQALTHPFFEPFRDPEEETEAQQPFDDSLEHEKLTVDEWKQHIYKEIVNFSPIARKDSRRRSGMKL

Mus musculus [13] = experiment: Antialzheimer activity in 5XFAD mouse assessed as number of Thio-S positive plaques per FOV in […] cortex at 1200 ppm administered as rodent chow starting from 1.5 months and measured after 4 months by Thio-S staining based confocal microscopic analysis (reference value: 63 to 124); format: functional; conditions: route po, time 2.5 months, 1825 h
Mus musculus [14] = experiment: Antialzheimer activity in 5XFAD mouse assessed as average plaque volume in thalamus at 1200 ppm administered as rodent chow starting from 1.5 months and measured after 7 months by Thio-S staining based confocal microscopic analysis (reference value: 2442.562 to 3332.739 microm3); format: functional; conditions: route po, time 5.5 months, 4015 h
Mus musculus [15] = experiment: Antialzheimer activity in 5XFAD mouse assessed as number of Thio-S positive plaques per FOV in somatosensory cortex at 1200 ppm administered as rodent chow starting from 1.5 months and measured after 7 months by Thio-S staining based confocal microscopic analysis (reference value: 22 to 106); format: functional; conditions: route po, time 5.5 months, 4015 h
[16] = molecular target: Serine/threonine-protein kinase Sgk2 (Homo sapiens, UniProt Q9HBY8); experiment: Inhibition of SGK2 (unknown origin)
Chain of Serine/threonine-protein kinase Sgk2 (Q9HBY8 whole entry): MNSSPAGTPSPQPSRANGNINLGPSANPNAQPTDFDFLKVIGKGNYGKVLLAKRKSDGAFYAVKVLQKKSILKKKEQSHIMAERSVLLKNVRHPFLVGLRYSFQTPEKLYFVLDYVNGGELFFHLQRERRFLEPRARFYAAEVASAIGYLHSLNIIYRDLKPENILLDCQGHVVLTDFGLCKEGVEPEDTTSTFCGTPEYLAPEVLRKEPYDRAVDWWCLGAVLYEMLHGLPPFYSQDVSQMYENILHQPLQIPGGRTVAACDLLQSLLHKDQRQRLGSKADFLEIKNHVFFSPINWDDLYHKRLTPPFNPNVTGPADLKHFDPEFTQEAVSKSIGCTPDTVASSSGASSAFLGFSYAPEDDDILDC

[17] = molecular target: Tyrosine-protein kinase receptor TYRO3 (Homo sapiens, UniProt Q06418); experiment: Inhibition of TYRO3 (unknown origin)
Chain of Tyrosine-protein kinase receptor TYRO3 (Q06418 whole entry): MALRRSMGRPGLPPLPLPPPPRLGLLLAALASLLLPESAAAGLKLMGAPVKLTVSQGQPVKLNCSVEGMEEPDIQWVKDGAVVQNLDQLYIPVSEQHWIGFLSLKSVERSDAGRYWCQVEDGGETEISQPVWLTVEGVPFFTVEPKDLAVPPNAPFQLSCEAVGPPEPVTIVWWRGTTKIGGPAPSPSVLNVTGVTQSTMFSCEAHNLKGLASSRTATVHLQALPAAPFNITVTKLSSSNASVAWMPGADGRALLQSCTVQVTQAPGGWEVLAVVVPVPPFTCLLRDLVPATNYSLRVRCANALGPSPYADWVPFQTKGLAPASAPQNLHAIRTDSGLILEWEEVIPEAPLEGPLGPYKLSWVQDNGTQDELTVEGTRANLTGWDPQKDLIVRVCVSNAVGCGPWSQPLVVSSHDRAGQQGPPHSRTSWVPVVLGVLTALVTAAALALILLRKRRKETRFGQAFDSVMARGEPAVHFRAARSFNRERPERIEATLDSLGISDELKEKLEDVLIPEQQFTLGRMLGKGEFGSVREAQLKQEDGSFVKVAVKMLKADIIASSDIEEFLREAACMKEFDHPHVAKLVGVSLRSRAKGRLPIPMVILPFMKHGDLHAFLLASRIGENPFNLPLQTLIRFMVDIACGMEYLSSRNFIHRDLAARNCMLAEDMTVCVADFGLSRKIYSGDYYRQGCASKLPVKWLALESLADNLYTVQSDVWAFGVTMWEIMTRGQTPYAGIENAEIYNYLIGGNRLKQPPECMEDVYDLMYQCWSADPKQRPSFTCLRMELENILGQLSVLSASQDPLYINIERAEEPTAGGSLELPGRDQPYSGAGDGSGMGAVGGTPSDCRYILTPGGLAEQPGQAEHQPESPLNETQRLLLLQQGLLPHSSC

[18] = Drug concentration in wildtype mouse brain at 1200 ppm administered as rodent chow for 10 to 24 weeks; format: ADME, tissue-based; conditions: in vivo, po, time 10-24 weeks, read-out: Ct
Procedure, shortened: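 WT or 5xFAD mice were started at 1.5 months of age on PLX5622 formulated at 1200 ppm in AIN-76A chow, with control chow as comparison. Feeding ran for 10 or 24 weeks. Terminal plasma and brain drug levels were then measured. Groups were sex-balanced and compared by two-tailed independent t-test.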

Ephrin type-A receptor 3 = Ephrin type-A receptor 3 (Homo sapiens, UniProt P29320); experiment: Inhibition of EPHA3 (unknown origin)
Mus musculus [19] = experiment: Antialzheimer activity in 5XFAD mouse assessed as percent change in claudin-5 intensity of retro spinal cortex at 1200 ppm administered as rodent chow starting from 1.5 months and measured after 4 months by immunolabeling analysis relative to control; format: functional; conditions: route po, time 2.5 months, 1825 h
[20] = molecular target: Tyrosine-protein kinase SYK (Homo sapiens, UniProt P43405); experiment: Inhibition of SYK (unknown origin)
[21] = Effect on Cst7 gene expression in 5XFAD mouse cortex at 1200 ppm administered as rodent chow starting from 1.5 months and measured after 7 months by RNA-Seq analysis (reference value: 9.853 to 27.586 RPKM); format: functional; conditions: route po, time 5.5 months, 4015 h
[22] = molecular target: Insulin-like growth factor 1 receptor (Homo sapiens, UniProt P08069); experiment: Inhibition of IGF1R (unknown origin)
AMPK alpha2/beta1/gamma1 = AMPK alpha2/beta1/gamma1 (Homo sapiens, UniProt P54619+P54646+Q9Y478); experiment: Inhibition of AMPK_A2/B1/G1 (unknown origin); format: protein-complex assay
Chain of AMPK alpha2/beta1/gamma1 (P54646 whole entry): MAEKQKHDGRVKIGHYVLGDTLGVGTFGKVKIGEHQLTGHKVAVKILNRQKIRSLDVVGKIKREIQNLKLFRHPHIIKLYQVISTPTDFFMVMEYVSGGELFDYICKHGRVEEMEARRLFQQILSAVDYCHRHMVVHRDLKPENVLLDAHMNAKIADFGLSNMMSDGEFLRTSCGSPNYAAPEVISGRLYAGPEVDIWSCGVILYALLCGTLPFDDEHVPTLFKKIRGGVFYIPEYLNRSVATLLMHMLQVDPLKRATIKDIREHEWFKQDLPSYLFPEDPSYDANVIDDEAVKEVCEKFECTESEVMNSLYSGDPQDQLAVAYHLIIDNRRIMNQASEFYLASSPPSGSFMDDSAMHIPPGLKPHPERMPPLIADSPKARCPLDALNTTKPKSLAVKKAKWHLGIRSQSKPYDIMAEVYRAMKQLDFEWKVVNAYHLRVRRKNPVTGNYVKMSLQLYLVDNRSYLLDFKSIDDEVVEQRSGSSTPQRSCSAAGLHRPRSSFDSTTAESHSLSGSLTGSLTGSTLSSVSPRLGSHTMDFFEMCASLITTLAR
Chain of AMPK alpha2/beta1/gamma1 (P54619 whole entry): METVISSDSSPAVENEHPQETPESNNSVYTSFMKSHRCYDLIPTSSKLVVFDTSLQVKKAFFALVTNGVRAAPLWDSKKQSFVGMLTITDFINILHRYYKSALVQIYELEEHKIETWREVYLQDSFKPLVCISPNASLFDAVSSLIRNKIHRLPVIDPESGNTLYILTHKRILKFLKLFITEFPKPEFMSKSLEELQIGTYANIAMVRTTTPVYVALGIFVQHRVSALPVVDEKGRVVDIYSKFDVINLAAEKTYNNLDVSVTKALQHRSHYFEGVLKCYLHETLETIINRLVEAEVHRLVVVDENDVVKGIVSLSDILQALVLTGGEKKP
Chain of AMPK alpha2/beta1/gamma1 (Q9Y478 whole entry): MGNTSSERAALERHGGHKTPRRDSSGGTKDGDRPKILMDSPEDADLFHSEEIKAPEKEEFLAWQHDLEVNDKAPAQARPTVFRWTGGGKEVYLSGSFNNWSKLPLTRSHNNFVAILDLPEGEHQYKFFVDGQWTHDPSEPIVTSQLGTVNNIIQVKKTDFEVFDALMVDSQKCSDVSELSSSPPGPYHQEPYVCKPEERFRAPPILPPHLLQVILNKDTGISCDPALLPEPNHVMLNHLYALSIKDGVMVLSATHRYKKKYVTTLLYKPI

[23] = molecular target: Receptor tyrosine-protein kinase erbB-2 (Homo sapiens, UniProt P04626); experiment: Inhibition of ERBB2 (unknown origin)
Chain of Receptor tyrosine-protein kinase erbB-2 (P04626 whole entry): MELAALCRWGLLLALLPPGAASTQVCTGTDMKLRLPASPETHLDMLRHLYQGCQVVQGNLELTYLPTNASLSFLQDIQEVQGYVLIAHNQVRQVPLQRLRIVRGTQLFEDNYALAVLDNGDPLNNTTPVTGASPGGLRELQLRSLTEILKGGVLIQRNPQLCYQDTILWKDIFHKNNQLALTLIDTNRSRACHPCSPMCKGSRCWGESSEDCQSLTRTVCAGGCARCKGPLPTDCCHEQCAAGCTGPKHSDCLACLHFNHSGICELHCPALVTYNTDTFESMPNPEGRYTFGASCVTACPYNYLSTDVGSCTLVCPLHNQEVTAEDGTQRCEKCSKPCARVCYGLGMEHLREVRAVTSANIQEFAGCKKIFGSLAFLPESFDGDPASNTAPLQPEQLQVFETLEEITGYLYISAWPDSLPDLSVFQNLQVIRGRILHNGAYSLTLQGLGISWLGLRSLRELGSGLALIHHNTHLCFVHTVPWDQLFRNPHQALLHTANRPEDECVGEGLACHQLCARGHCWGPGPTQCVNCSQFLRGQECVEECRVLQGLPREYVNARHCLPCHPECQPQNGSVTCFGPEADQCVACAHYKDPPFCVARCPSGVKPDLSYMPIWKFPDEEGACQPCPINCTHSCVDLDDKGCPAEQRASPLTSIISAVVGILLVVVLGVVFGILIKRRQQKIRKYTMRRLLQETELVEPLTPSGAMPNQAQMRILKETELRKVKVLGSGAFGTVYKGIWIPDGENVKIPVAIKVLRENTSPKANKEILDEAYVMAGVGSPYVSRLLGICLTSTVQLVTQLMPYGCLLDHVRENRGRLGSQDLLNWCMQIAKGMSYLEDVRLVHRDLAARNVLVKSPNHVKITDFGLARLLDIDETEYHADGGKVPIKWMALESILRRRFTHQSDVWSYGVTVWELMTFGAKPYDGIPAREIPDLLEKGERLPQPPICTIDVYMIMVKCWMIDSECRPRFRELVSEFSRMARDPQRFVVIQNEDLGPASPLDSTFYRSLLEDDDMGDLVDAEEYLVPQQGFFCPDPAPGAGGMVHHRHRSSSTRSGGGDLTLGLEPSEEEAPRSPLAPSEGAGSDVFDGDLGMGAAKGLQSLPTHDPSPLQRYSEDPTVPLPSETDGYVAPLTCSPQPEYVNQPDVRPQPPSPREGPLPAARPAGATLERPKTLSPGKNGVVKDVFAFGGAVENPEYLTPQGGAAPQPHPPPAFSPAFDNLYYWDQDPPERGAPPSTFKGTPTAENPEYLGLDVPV

Mus musculus [24] = experiment: Antialzheimer activity in 5XFAD mouse assessed as alteration in plaque morphology in cortex at 1200 ppm administered as rodent chow starting from 1.5 months and measured after 7 months by Thio-S labeling based confocal microscopic analysis; format: functional, organism-based; conditions: route po, time 5.5 months
Mus musculus [25] = experiment: Prevention of C1qa gene upregulation in 5XFAD mouse hippocampus at 1200 ppm administered as rodent chow starting from 1.5 months and measured after 7 months by Nanostring analysis; format: functional, tissue-based; conditions: route po, time 5.5 months
[26] = molecular target: Proto-oncogene tyrosine-protein kinase Src (Homo sapiens, UniProt P12931); experiment: Inhibition of SRC (unknown origin)
Chain of Proto-oncogene tyrosine-protein kinase Src (P12931 2-536 limits assumed): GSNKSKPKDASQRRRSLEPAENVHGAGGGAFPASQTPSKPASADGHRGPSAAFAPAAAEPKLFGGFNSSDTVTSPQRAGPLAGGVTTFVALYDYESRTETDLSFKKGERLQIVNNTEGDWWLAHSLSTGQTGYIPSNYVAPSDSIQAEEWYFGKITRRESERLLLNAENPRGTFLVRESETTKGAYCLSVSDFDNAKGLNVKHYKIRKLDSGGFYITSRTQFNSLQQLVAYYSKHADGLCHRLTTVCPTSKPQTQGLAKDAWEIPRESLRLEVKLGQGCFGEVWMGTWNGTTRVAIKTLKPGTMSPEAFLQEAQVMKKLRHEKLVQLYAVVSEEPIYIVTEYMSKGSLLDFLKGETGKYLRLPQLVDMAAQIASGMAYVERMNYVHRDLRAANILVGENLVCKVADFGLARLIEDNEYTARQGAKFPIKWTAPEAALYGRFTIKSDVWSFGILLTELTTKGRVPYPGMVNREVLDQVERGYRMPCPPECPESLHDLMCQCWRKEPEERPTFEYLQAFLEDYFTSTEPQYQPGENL

[27] = Effect on Pcdhac1 gene expression in wildtype mouse hippocampus assessed as percent change in Reads Per kilo base per Million mapped reads at 1200 ppm administered as rodent chow starting from 1.5 months and measured after 7 months by RNA-Seq analysis (reference value: 88.246 to 122.665 %); format: functional; conditions: route po, time 5.5 months, 4015 h

With FC(F)(F)c1ccc(CNc2ccc(Cc3c[nH]c4ncc(Cl)cc34)cn2)cn1 [PEXIDARTINIB] the concentration at 2555 h [1] was 600 nM.

With COc1ncc(F)cc1CNc1ccc(Cc2c[nH]c3ncc(C)cc23)c(F)n1 [PLX-5622] the Activity (Mus musculus [2]) was 0 pg, the Activity [3] was 76.544% and the Activity (Mus musculus [4]) was 288. It also gave a pIC50 [5] of under 6.00, a pIC50 [6] of under 6.00 and an Activity (Mus musculus [7]) of 0 pg. For the same molecule, the AUC(0-inf) [8] was 6230 ng·h/mL, the Activity (Mus musculus [9]) was “Active” and the Time [10] was 0.4 s. It also gave an Activity (Mus musculus [11]) of 7, a pIC50 [12] of under 6.00 and an Activity (Mus musculus [13]) of 13. For the same molecule, the Activity (Mus musculus [14]) was 1488.396 um3, the Activity (Mus musculus [15]) was 2 and the pIC50 [16] was under 6.00. For the same molecule, the pIC50 [17] was under 6.00, the concentration [18] was 3350 nM and the pIC50 (Ephrin type-A receptor 3) was under 6.00. For the same molecule, the Activity (Mus musculus [19]) was 33.704%, the pIC50 [20] was under 6.00 and the Activity [21] was 0.887 RPKM. For the same molecule, the pIC50 [22] was under 6.00, the pIC50 (AMPK alpha2/beta1/gamma1) was under 6.00 and the pIC50 [23] was under 6.00. For the same molecule, the Activity (Mus musculus [24]) was “Active”, the Activity (Mus musculus [25]) was “Active” and the pIC50 [26] was under 6.00. For the same molecule, the Activity [27] was 63.951%.

Source: ChEMBL document CHEMBL5649170, “Sustained microglial depletion with CSF1R inhibitor impairs parenchymal plaque development in an Alzheimer's disease model” (Nat Commun, 2019)
